Experimental data published in ChEMBL document CHEMBL2021807, “The conversion of oridonin to spirolactone-type or enmein-type diterpenoid: synthesis and biological evaluation of ent-6,7-seco-oridonin derivatives as novel potential anticancer agents” (Eur J Med Chem, 2012).

Columns and labels:
K562 = experiment: Cytotoxicity against human K562 cells after 72 hrs by MTT assay; assay type: functional, cell-based; conditions: K562, 72 h
In short: (§1)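 MTT assay. Log-phase cells were seeded at 5×10^4 cells/ml and treated in four replicates at 0.39–100 μg/ml, 37 °C, 5% CO2. At 72 h, MTT (5 mg/ml solution) was added for 4 h, then DMSO, and OD read at 490 nm. Negative reference was 0.1% DMSO; Taxol at 10 μg/ml served as positive reference. IC50 in μM, mean of three experiments.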

[1] = Cytotoxicity against human CaEs17 cells after 72 hrs by MTT assay; assay type: functional, cell-based; conditions: CaEs17, 72 h; in short: as §1
Bel-7402 = experiment: Cytotoxicity against human Bel7402 cells after 72 hrs by MTT assay; assay type: functional, cell-based; conditions: Bel-7402, 72 h; in short: as §1
MGC-803 [2] = experiment: Cytotoxicity against human MGC803 cells after 72 hrs by MTT assay; assay type: functional, cell-based; conditions: MGC-803, 72 h; in short: as §1
MCF7 = experiment: Cytotoxicity against human MCF7 cells after 72 hrs by MTT assay; assay type: functional, cell-based; conditions: MCF7, 72 h; in short: as §1
HeLa = experiment: Cytotoxicity against human HeLa cells after 72 hrs by MTT assay; assay type: functional, cell-based; in short: as §1
A549 = experiment: Cytotoxicity against human A549 cells after 72 hrs by MTT assay; assay type: functional, cell-based; conditions: A549, 72 h; in short: as §1
MGC-803 [3] = experiment: Antitumor activity against human MGC803 cells xenografted in ICR mouse assessed as inhibition of tumor growth at 10 mg/kg, ip qd for 25 consecutive days dosed 7 days post tumor cells transplantation relative to untreated control; assay type: functional; conditions: MGC-803, ip, 168 h, read-out: INH, route intraperitoneal
In short: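 MGC-803 gastric cancer tumors in mice, 8 per group. Intraperitoneal dosing at 10 mg/kg in 1% DMSO/2% poloxamer/97% saline, started 7 d after tumor transplantation and given once daily for 25 consecutive days. The negative control received 0.9% saline ip. At the end, mice were killed and weighed and tumors excised and weighed. Inhibition (%) = (1 − mean treated tumor weight/mean control tumor weight) × 100.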

HepG2 = experiment: Cytotoxicity against human HepG2 cells; assay type: functional, cell-based
MGC-803 [4] = experiment: Antitumor activity against human MGC803 cells xenografted in ICR mouse assessed as inhibition of tumor growth at 10 mg/kg, iv qd for 25 consecutive days dosed 7 days post tumor cells transplantation relative to untreated control; assay type: functional; conditions: MGC-803, 168 h
In short: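 MGC-803 gastric cancer tumors in mice, 8 per group. Intravenous dosing at 10 mg/kg in 1% DMSO/2% poloxamer/97% saline, started 7 d after tumor transplantation and given once daily for 25 consecutive days. The control group received 0.9% saline ip. Tumors were excised and weighed at the end. Inhibition (%) = (1 − mean treated tumor weight/mean control tumor weight) × 100.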

C=C1C(=O)[C@@]23C(=O)OC[C@]4(C(=O)CCC(C)(C)[C@H]4C=O)[C@@H]2CC[C@@H]1[C@H]3OC(=O)c1ccc(C(F)(F)F)cc1
IC50 (K562): 2.82 µM
IC50 [1]: 8.96 µM
IC50 (Bel-7402): 3.99 µM
IC50 (MGC-803 [2]): 4.93 µM

C=C1C(=O)[C@@]23C(=O)OC[C@]4(C(=O)CCC(C)(C)[C@H]4C=O)[C@@H]2CC[C@@H]1[C@H]3OC(=O)c1ccc([N+](=O)[O-])cc1
IC50 (K562): 1.33 µM
IC50 [1]: 2.68 µM
IC50 (Bel-7402): 3.3 µM
IC50 (MGC-803 [2]): 3.33 µM

C=C1C(=O)[C@@]23C(=O)OC[C@]4(C(=O)CCC(C)(C)[C@H]4C=O)[C@@H]2CC[C@@H]1[C@H]3OC(=O)c1ccc(F)cc1
IC50 (K562): 2.7 µM
IC50 [1]: 8.31 µM
IC50 (Bel-7402): 3.75 µM
IC50 (MGC-803 [2]): 3.96 µM

C=C1C(=O)[C@@]23C(=O)OC[C@]4(C(=O)CCC(C)(C)[C@H]4C=O)[C@@H]2CC[C@@H]1[C@H]3OC(=O)c1ccccc1F
IC50 (K562): 2.86 µM
IC50 [1]: 8.55 µM
IC50 (Bel-7402): 3.95 µM
IC50 (MGC-803 [2]): 3.94 µM

C=C1C(=O)[C@@]23C(=O)OC[C@]4(C(=O)CCC(C)(C)[C@H]4C=O)[C@@H]2CC[C@@H]1[C@H]3OC(=O)c1ccc(Cl)cc1
IC50 (K562): 1.38 µM
IC50 [1]: 2.55 µM
IC50 (Bel-7402): 3.84 µM
IC50 (MGC-803 [2]): 3.12 µM

C=C1C(=O)[C@@]23C(=O)OC[C@]4(C(=O)CCC(C)(C)[C@H]4C=O)[C@@H]2CC[C@@H]1[C@H]3OC(=O)c1ccccc1Cl
IC50 (K562): 1.22 µM
IC50 [1]: 2.01 µM
IC50 (Bel-7402): 2.89 µM
IC50 (MGC-803 [2]): 2.66 µM

C=C1C(=O)[C@@]23C(=O)O[C@H]4CCC(C)(C)[C@H]5[C@H](O)OC[C@@]45[C@@H]2CC[C@@H]1[C@H]3O
IC50 (K562): 8.11 µM
IC50 (MCF7): 68.2 µM
IC50 [1]: 30.8 µM
IC50 (Bel-7402): 33 µM
IC50 (HeLa): 60.7 µM
IC50 (A549): 50.9 µM

C=C1C(=O)[C@@]23C(=O)O[C@H]4CCC(C)(C)[C@H]5C(=O)OC[C@@]45[C@@H]2CC[C@@H]1[C@H]3O
IC50 (K562): 2.64 µM
IC50 (MCF7): 20.3 µM
IC50 [1]: 23.7 µM
IC50 (Bel-7402): 16 µM
IC50 (HeLa): 39.7 µM
IC50 (A549): 43.1 µM

C=C1C(=O)[C@@]23C(=O)OC[C@]4(C(=O)CCC(C)(C)[C@H]4C=O)[C@@H]2CC[C@@H]1[C@H]3O
IC50 (K562): 2.18 µM
IC50 (MCF7): 24 µM
IC50 [1]: 5.85 µM
IC50 (Bel-7402): 5.03 µM
IC50 (HeLa): 4.63 µM
IC50 (A549): 4.58 µM
inhibition in vivo at 10 mg/kg (MGC-803 [3]): 31.4%

C=C1C(=O)[C@@]23C(=O)OC[C@]4([C@@H](OC(C)=O)CCC(C)(C)[C@H]4C=O)[C@@H]2CC[C@@H]1[C@H]3O
IC50 (K562): 9.56 µM
IC50 (MCF7): 76.7 µM
IC50 [1]: 72.5 µM
IC50 (Bel-7402): 75.4 µM
IC50 (HeLa): 79.4 µM
IC50 (A549): 26 µM

C=C1C(=O)[C@@]23C(=O)OC[C@]4(C(=O)CCC(C)(C)[C@H]4C=O)[C@@H]2CC[C@@H]1[C@H]3OC(C)=O
IC50 (K562): 1.39 µM
IC50 [1]: 1.35 µM
IC50 (Bel-7402): 1.73 µM
IC50 (MGC-803 [2]): 1.66 µM

C=C1C(=O)[C@@]23C(=O)OC[C@]4(C(=O)CCC(C)(C)[C@H]4C=O)[C@@H]2CC[C@@H]1[C@H]3OC(=O)CC
IC50 (K562): 1.31 µM
IC50 [1]: 1.4 µM
IC50 (Bel-7402): 1.65 µM
IC50 (MGC-803 [2]): 1.78 µM

C=C1C(=O)[C@@]23C(=O)OC[C@]4(C(=O)CCC(C)(C)[C@H]4C=O)[C@@H]2CC[C@@H]1[C@H]3OC(=O)c1ccccc1
IC50 (K562): 1.48 µM
IC50 [1]: 1.71 µM
IC50 (Bel-7402): 1.85 µM
IC50 (MGC-803 [2]): 1.92 µM

C=C1C(=O)[C@@]23C(=O)OC[C@]4(C(=O)CCC(C)(C)[C@H]4C=O)[C@@H]2CC[C@@H]1[C@H]3OC(=O)c1ccc(C)cc1
IC50 (K562): 1.27 µM
IC50 [1]: 1.05 µM
IC50 (Bel-7402): 1.54 µM
IC50 (MGC-803 [2]): 2.24 µM

C=C1C(=O)[C@@]23C(=O)OC[C@]4(C(=O)CCC(C)(C)[C@H]4C=O)[C@@H]2CC[C@@H]1[C@H]3OC(=O)c1ccc(OC)cc1
IC50 (K562): 1.65 µM
IC50 [1]: 2.98 µM
IC50 (Bel-7402): 2.8 µM
IC50 (MGC-803 [2]): 1.87 µM

C=C1C(=O)[C@]23C[C@H]1C[C@H](O)[C@H]2[C@@]12CO[C@@H](O)[C@@H]1C(C)(C)CC[C@@H]2OC3=O [EPINODOSIN]
IC50 (HepG2): 0.45 µM

C=C1C(=O)[C@]23[C@H](O)[C@H]1CC[C@H]2[C@@]12CO[C@]3(O)[C@@H](O)[C@@H]1C(C)(C)CC[C@@H]2O [ORIDONIN]
IC50 (K562): 4.76 µM
IC50 (MCF7): 14.6 µM
IC50 [1]: 11 µM
IC50 (Bel-7402): 7.48 µM
IC50 (HeLa): 32.7 µM
IC50 (A549): 26.2 µM
IC50 (MGC-803 [2]): 5.69 µM
inhibition in vivo at 10 mg/kg (MGC-803 [3]): 26.3%

CC(=O)O[C@H]1C(=O)[C@@]2(C)[C@H]([C@H](OC(=O)c3ccccc3)[C@]3(O)C[C@H](OC(=O)[C@H](O)[C@@H](NC(=O)c4ccccc4)c4ccccc4)C(C)=C1C3(C)C)[C@]1(OC(C)=O)CO[C@@H]1C[C@@H]2O [PACLITAXEL]
IC50 (K562): 0.41 µM
IC50 [1]: 0.43 µM
IC50 (Bel-7402): 1.89 µM
IC50 (MGC-803 [2]): 0.85 µM
inhibition in vivo at 10 mg/kg (MGC-803 [4]): 66.6%

C=C1C(=O)[C@]23C[C@H]1CC[C@H]2[C@@]1(CCCC(C)(C)[C@H]1CO)COC3=O [SCULPONEATIN N]
IC50 (K562): 0.21 µM
